The record followed here is ChEMBL document CHEMBL4513216, “Probing the Open Global Health Chemical Diversity Library for Multistage-Active Starting Points for Next-Generation Antimalarials” (ACS Infect Dis, 2020).

The structures appear in SMILES notation.

A short description of the data set: Toxicity liver stage against HepG2, at 10uM. Set-up: test concentration 10 uM, cell line HepG2-A16-CD81EGFP. The note with it: human, HepG2-A16-CD81EGFP cells; read-out: INHIBITION
The format is cell-based. A digest of the protocol:
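Uninfected HepG2-A16-CD81EGFP cells, 3 × 10^3 per well, 1536-well, plated on prespotted compound at 10 μM final, parasite-free screening media added to match infected plates; puromycin 10 μM positive, DMSO 0.5% negative; run in parallel with 48 h PbLuc assay at 37 °C, 5% CO2; viability by CellTiter-Glo luminescence, normalized to controls.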

Turning to `CC(C)=CCn1ncc(N2CCOCC2)cc1=O`, the cytotoxicity at 10 µM is -9.96%.

Turning to `Cc1csc(C(C)(C)NCc2ncc(-c3ccccc3)o2)n1`, the cytotoxicity at 10 µM was determined as 7.95%.

Regarding `COc1ncccc1NC(=O)NC(CCCO)c1ccccc1` (stereo not drawn), the cytotoxicity at 10 µM came to 11.2%.

With `NC(=O)N1CCC2(CCN(Cc3ccccn3)C2=O)C1` (stereo not drawn), the cytotoxicity at 10 µM amounted to 3.39%.

For `CN(C)c1cc2c(nn1)CCN(C(=O)Cc1ccc3c(c1)CCO3)C2`, the cytotoxicity at 10 µM is 5.71%.

Regarding `Cc1cccc(CN2C[C@@H]3CN(C(=O)C4CC=CC4)C[C@@H]3C2=O)n1`, the cytotoxicity at 10 µM was 2%.

For `CCc1nccn1CCCn1ccnc1-c1[nH]cnc1C`, the cytotoxicity at 10 µM turned out to be 10%.

Regarding `CCN1CCCC(CNC(=O)C2(c3cc(C)cc(C)c3)CCC2)C1` (stereo not drawn), the cytotoxicity at 10 µM is -10.7%.

Turning to `CN(CCn1nc2ccccn2c1=O)CC(=O)NC1CC1`, the cytotoxicity at 10 µM came out at 3.2%.

`CN(Cc1ccc(Cl)s1)C1CCCN(c2cccnn2)C1` (stereo not drawn): the cytotoxicity at 10 µM was -4.27%.

For the molecule `Cc1cccc(CN2C[C@@H](C)[C@@]3(CCN(CC(=O)N(C)C)C3=O)C2)c1`, the cytotoxicity at 10 µM is -0.979%.

Consider `Cc1ccc(-c2cccc(CC3(C(=O)O)CCOCC3)c2)c(C)c1`, for which the cytotoxicity at 10 µM is -29.8%.

For `CCS(=O)(=O)N1CCc2c(COCCN(C)C)cncc2C1`, the cytotoxicity at 10 µM was -104%.

Consider `CNS(=O)(=O)c1cc(C(=O)NC2COc3ccccc3C2)ccc1OC` (stereo not drawn), for which the cytotoxicity at 10 µM was 18.9%.

Consider `COc1ccc(-n2nc(C3CC3)nc2CCn2cnnn2)cc1`, for which the cytotoxicity at 10 µM was -2.88%.

Consider `CC(OCC(F)(F)F)C(=O)N1CCN(S(C)(=O)=O)CC1` (stereo not drawn), for which the cytotoxicity at 10 µM is -1.33%.

As to `CCCc1nnc(NCCn2nc(C)c(Cl)c2C)o1`, the cytotoxicity at 10 µM worked out at 1.89%.

On to `CCn1ncc2c1C(COCC1CC1)CN(S(=O)(=O)N(C)C)C2` (stereo not drawn), for which the cytotoxicity at 10 µM was -10.4%.

In the case of `Cc1ccc(S(=O)(=O)NCc2cnn(C)c2)c(F)c1`, the cytotoxicity at 10 µM is -13%.

Take `Cc1c(CN2CCCC(c3[nH]ncc3S(C)(=O)=O)C2)cnn1C` (stereo not drawn): the cytotoxicity at 10 µM is 4.69%.

Consider `Cc1cc(N2CCC(Cc3ncccn3)C2)ncn1` (stereo not drawn), for which the cytotoxicity at 10 µM is 0.146%.

For the molecule `CC(Cn1cncc1-c1cnn(C2CCCCC2)c1)N1CCCCC1` (stereo not drawn), the cytotoxicity at 10 µM was 2.87%.

For the molecule `CCc1nnc2n1CCN(Cc1ncc(-c3ccccc3)o1)C2`, the cytotoxicity at 10 µM is -3.98%.

`Cc1ccc(C)c(C(C(=O)O)N2CCCN(Cc3ccccn3)CC2)c1` (stereo not drawn): the cytotoxicity at 10 µM was -15.6%.

As for `CCCNC(=O)[C@@H]1CCCN1[C@@H](C(=O)NC)C1CC1`, the cytotoxicity at 10 µM was 1.32%.

In the case of `O=C(C1=CCCC1)N1C[C@H]2CCC[C@@]2(COCc2ccncc2)C1`, the cytotoxicity at 10 µM turned out to be 2.78%.

For the molecule `CCOc1ccc(NC(=O)N2CCOC(C(N)=O)C2)cc1Cl` (stereo not drawn), the cytotoxicity at 10 µM is -140%.

For the molecule `Cc1cccc(Nc2cc(C)nc(C3CCN(C(C)C)C3)n2)n1` (stereo not drawn), the cytotoxicity at 10 µM was found to be 9.93%.

`CC(NC(=O)NCCCN(C)S(C)(=O)=O)c1cccc(Cl)c1` (stereo not drawn): the cytotoxicity at 10 µM came to 3.44%.

Regarding `CC(C)Cc1cc(C(=O)N2CC(OCc3ccccc3F)C2)n(C)n1`, the cytotoxicity at 10 µM was determined as 8.92%.

On to `O=C1COC[C@H]([C@H](O)c2ccc(NC(=O)c3cccnc3)cc2)N1`, for which the cytotoxicity at 10 µM is 0.317%.

Consider `Cc1ccc(CN2CC(C(=O)NCC3CC3)C3(CCOCC3)C2)s1` (stereo not drawn), for which the cytotoxicity at 10 µM was -3.66%.

In the case of `Cc1ccc(C(=O)N2CC[C@@H]3[C@H]2CCC(=O)N3c2ccccc2)o1`, the cytotoxicity at 10 µM was -3.89%.

For `COCCN1CCc2ncnc(N(C)C)c2CC1`, the cytotoxicity at 10 µM was -0.025%.

Consider `CN(C)C(=O)COc1ccccc1CN1CCCC2(C1)CN(C)C(=O)O2` (stereo not drawn), for which the cytotoxicity at 10 µM was determined as 0.224%.

`CC1CN(C)CCN1CC(=O)NCCOc1cccc(F)c1` (stereo not drawn): the cytotoxicity at 10 µM is -11.7%.

On to `CCOC(=O)N1CCN(C(=O)c2cc(-c3ccc(C)cc3)on2)CC1`, for which the cytotoxicity at 10 µM was 5.68%.

Turning to `CCc1noc(C)c1C(=O)NCc1c(C)nn(CCOC)c1C`, the cytotoxicity at 10 µM is -9.35%.

In the case of `Cc1ccsc1C(=O)N1CC(C(=O)NCC2CC2)C2(CCOCC2)C1` (stereo not drawn), the cytotoxicity at 10 µM is 0.955%.

`Cc1noc(C)c1CNS(=O)(=O)N(C)Cc1ccccc1Br`: the cytotoxicity at 10 µM stood at 17.8%.

For `COC(=O)c1ccc(C2SCC(=O)Nc3c2cnn3C(C)(C)C)cc1` (stereo not drawn), the cytotoxicity at 10 µM was determined as 2.06%.

With `COc1ccccc1CC(C)CC(=O)O` (stereo not drawn), the cytotoxicity at 10 µM came out at 12.9%.

On to `Cc1cc(C(=O)N2CCCCC2C)ccc1NCC(=O)N1CCOCC1` (stereo not drawn), for which the cytotoxicity at 10 µM is 4.08%.

For `CC(NC1(CNS(=O)(=O)N(C)C)CCCC1)c1ccccc1` (stereo not drawn), the cytotoxicity at 10 µM is -5.01%.

In the case of `CNc1cncc(C2CCCN2C(=O)c2ccc3c(c2)OCCO3)n1` (stereo not drawn), the cytotoxicity at 10 µM was -2.97%.

Consider `CCOCC(=O)N1CCc2c(CN(C)C)nn(C(C)C)c2C1`, for which the cytotoxicity at 10 µM is -2.63%.

`COCCN(Cc1ccoc1)C(=O)c1cccnc1SC`: the cytotoxicity at 10 µM is 12.4%.

As for `COc1ccccc1C(=O)NCCC(=O)Nc1c(C)nn(C)c1C`, the cytotoxicity at 10 µM is -9.49%.

`COCCNc1ncc(-c2onc(C)c2C)c(-c2ccco2)n1`: the cytotoxicity at 10 µM came out at 5.92%.

Take `Fc1ccc(OCCCN2CCCC(Cn3cncn3)C2)cc1` (stereo not drawn): the cytotoxicity at 10 µM was -7.81%.

With `O=C(NC1CC1)c1cc(NC(=O)N2CCCC2)ccc1Cl`, the cytotoxicity at 10 µM worked out at 3.31%.

As for `COCc1nc(CNc2cccc(-c3nc(C)c(C)o3)c2)cs1`, the cytotoxicity at 10 µM turned out to be 5.11%.

On to `COCC[C@]1(O)CCN(C(=O)c2cnn(C)c2)C[C@H]1C`, for which the cytotoxicity at 10 µM amounted to 2.59%.

For `CCc1nccn1C1CCCN(C(=O)Cc2cn3ccsc3n2)C1` (stereo not drawn), the cytotoxicity at 10 µM was -23%.

Turning to `Cc1cc(C)c2[nH]c(=O)c(CN3CCC(O)(CN(C)C)C3)cc2c1` (stereo not drawn), the cytotoxicity at 10 µM was -2.99%.

As to `COc1c(C2CCCN2Cc2cccc(C(N)=O)c2)c(C)nn1C` (stereo not drawn), the cytotoxicity at 10 µM is -8.18%.

Take `Cc1nn(C(C)(C)C)c(=O)n1CC(=O)NC(C)(C)C`: the cytotoxicity at 10 µM was 1.45%.

On to `COCCN(C)Cc1nc(-c2cccc(F)c2F)oc1C`, for which the cytotoxicity at 10 µM was 2.56%.

Regarding `CCNC(=O)CCS(=O)(=O)Cc1ccn(-c2cccc(F)c2)n1`, the cytotoxicity at 10 µM came out at 11.1%.

With `CC(NC(=O)NC1CCN(Cc2ccccn2)CC1)c1nncn1C` (stereo not drawn), the cytotoxicity at 10 µM amounted to 0.335%.

With `Cc1nn(C)c(Oc2ccc(Cl)cc2)c1CN1CCOC(CN)C1` (stereo not drawn), the cytotoxicity at 10 µM amounted to 8.85%.

Consider `CCOCCCNC(=O)CCSCc1csc(C)n1`, for which the cytotoxicity at 10 µM was -3.57%.

As for `CCC(NC(=O)Nc1ccc(OC)c(C)c1)c1ccncc1` (stereo not drawn), the cytotoxicity at 10 µM is -2.07%.

Consider `CCn1cnnc1CNC(=O)C1COc2ccc(Cl)cc2C1` (stereo not drawn), for which the cytotoxicity at 10 µM was -0.845%.

In the case of `O=C(CCCNC(=O)Nc1ccc(F)cc1)Nc1cn[nH]c1`, the cytotoxicity at 10 µM came out at 9.37%.

As for `NC(=O)CN(C(=O)C1Cc2cc(Cl)ccc2O1)C1CCCC1` (stereo not drawn), the cytotoxicity at 10 µM was found to be 10.1%.

As for `CCCN(C)c1ccc(C(=O)Nc2c(C)nn(C(C)C)c2C)cc1`, the cytotoxicity at 10 µM is -2.84%.

Take `COCCCNC(=O)CN1CCC(N2CCN(C)C2=O)CC1`: the cytotoxicity at 10 µM was -2.54%.

Consider `CCN1CC2(CC1=O)CN(C(=O)C(C)C)CCN(S(C)(=O)=O)C2` (stereo not drawn), for which the cytotoxicity at 10 µM was -4.54%.

On to `O=C(CC1CC1)N1Cc2nccn2CC(CN2CCCC2)C1` (stereo not drawn), for which the cytotoxicity at 10 µM is -67.7%.

On to `Cc1nc(C2CCCN(C(=O)Cn3ccccc3=O)C2)no1` (stereo not drawn), for which the cytotoxicity at 10 µM is -9.37%.

As to `CCn1cc(-c2nn3c(C(C)C)nnc3s2)c(C)n1`, the cytotoxicity at 10 µM is -14.6%.

Take `COc1cc(S(=O)(=O)N2CCc3cc(Br)ccc32)cc(C(=O)O)c1OC`: the cytotoxicity at 10 µM was -15.9%.

In the case of `CN1C(=O)[C@@H]2CC[C@H]1CN(C(=O)c1sccc1S(N)(=O)=O)C2`, the cytotoxicity at 10 µM is 5.6%.

For the molecule `NCC1CCCCN1C(=O)Cc1cccc(Cl)c1` (stereo not drawn), the cytotoxicity at 10 µM is -5.36%.

With `COCc1nc(N2CCC(CCO)CC2)c2cnn(C)c2n1`, the cytotoxicity at 10 µM was 1.22%.

In the case of `Cc1cnc(-c2cccc(-c3ccn(CCCO)n3)c2)nc1N(C)C`, the cytotoxicity at 10 µM is -7.6%.

In the case of `Fc1cnc(N2CC[C@@H](N3CCOCC3)[C@@H]2Cc2ccccc2)nc1`, the cytotoxicity at 10 µM is 3.67%.

With `CCCn1nnnc1COc1cc(OC)ccc1C(N)=O`, the cytotoxicity at 10 µM was -4.42%.

Regarding `Cc1ccc(N(C)CC(O)COCc2ccccc2F)c(C)c1` (stereo not drawn), the cytotoxicity at 10 µM was 18%.

On to `c1cc(CCN2CCN(c3ccc4nncn4n3)CC2)ccn1`, for which the cytotoxicity at 10 µM worked out at 4.76%.

Regarding `Cc1cc(C)cc(-n2ncc3c2CCCC3N)c1` (stereo not drawn), the cytotoxicity at 10 µM amounted to 7.63%.

On to `O=C(c1ccc2[nH]cnc2c1)N1CCC(Oc2cccnc2)CC1`, for which the cytotoxicity at 10 µM was -12.8%.

For `COc1ncnc(N(C)C)c1NC(=O)Cc1cc(F)ccc1F`, the cytotoxicity at 10 µM is -2.67%.

Regarding `CCc1nc(C2CCCN(C(=O)c3c(C)noc3C)C2)no1` (stereo not drawn), the cytotoxicity at 10 µM is -12.8%.

On to `c1csc(CCN2CCCC2c2noc(C3CC3)n2)c1` (stereo not drawn), for which the cytotoxicity at 10 µM was 9.15%.

With `Cc1[nH]n(-c2ccccc2)c2nnc(N)c1-2`, the cytotoxicity at 10 µM stood at 12.4%.

As to `Cc1noc(C)c1CN1CCO[C@H]2CN(C(=O)C3CCOCC3)C[C@H]21`, the cytotoxicity at 10 µM stood at 0.845%.

On to `Cc1ccccc1OCCC(=O)N(C)Cc1c(C)noc1C`, for which the cytotoxicity at 10 µM was -8.73%.

As for `Cc1cc(CN2CCN(C(=O)c3sccc3C3CC3)CC2)on1`, the cytotoxicity at 10 µM worked out at 4.69%.

Take `CC(C)Cc1cc(C(=O)N2CCC(Cc3cnn(C)c3)C2)cc(O)n1` (stereo not drawn): the cytotoxicity at 10 µM is -2.1%.

Take `CC(C)c1nccc(CN(C)Cc2cnn(-c3ccccc3)c2)n1`: the cytotoxicity at 10 µM came to 6.66%.

`CN1CCN(C(=O)c2ccc(Cn3cc(Br)cn3)cc2)CC1`: the cytotoxicity at 10 µM was -3.7%.

In the case of `COCc1nccc(C2CCCN(Cc3cccc(C#N)c3)C2)n1` (stereo not drawn), the cytotoxicity at 10 µM stood at 18.7%.

`COc1cccc(CNc2c(C)cnc3c2c(=O)n(C)c(=O)n3C)c1`: the cytotoxicity at 10 µM was 21.1%.

Consider `O=C(NCc1ccc(C(=O)O)o1)c1ccc(F)cc1`, for which the cytotoxicity at 10 µM is 13.2%.

With `COc1cccc(CNCc2c(C(C)C)nn(C)c2N(C)C)c1`, the cytotoxicity at 10 µM is -7.36%.

Turning to `CCn1cnnc1CNC(=O)N1CCN(C(C)C)CC1`, the cytotoxicity at 10 µM is -18.1%.
